Bioassay records as filed in PubChem.
MrgX1 agonist: activates human MrgX1 receptor signaling | Q96LB2 | AID 588627 | MrgX1-HEK293 cells, Fluo-4 calcium fluorescence, agonist mode; active compounds read high | 310,000 tested, 0.44% active | B-score at 10 µM;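 active = calcium response B-score plate-corrected fluorescence ratio at least 3 library SD, with starting fluorescence B-score inside 5 SD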
Target sequence (Q96LB2 whole entry, looked up): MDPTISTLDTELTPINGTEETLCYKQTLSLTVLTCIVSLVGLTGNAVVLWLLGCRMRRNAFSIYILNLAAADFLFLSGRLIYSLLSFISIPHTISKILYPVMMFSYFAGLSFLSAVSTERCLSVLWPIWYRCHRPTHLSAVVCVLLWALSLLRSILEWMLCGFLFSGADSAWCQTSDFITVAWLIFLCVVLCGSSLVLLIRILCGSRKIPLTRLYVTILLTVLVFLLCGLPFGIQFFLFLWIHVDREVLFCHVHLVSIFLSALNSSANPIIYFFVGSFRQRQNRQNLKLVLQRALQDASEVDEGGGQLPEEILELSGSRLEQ
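times = overnight plating, then 30 min 37 °C plus 30 min room-temperature dye loading | assay system = stable human MrgX1 HEK293 cell line | input = fifteen thousand cells per well | signal = kinetic calcium dye fluorescence, Fluo-4 NW | dosing = compound delivered in addition one of three | read-out = B-scored fluorescence response ratio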
RGS4 block: inhibitors of human RGS4; P49798; HEK293 M3R/RGS4 inducible, Fluo-4 calcium flux; active compounds read high; triggered by carbachol at its EC20; B-score at 10 µM; 310,000 tested, 0.45% active; AID 463165;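 active = B-score, a plate-corrected calcium signal, over three deviations above library mean, with baseline fluorescence within five deviations of library mean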;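 note: RGS4 expression induced by doxycycline in cells with stable M3 receptor; B-score is computed from the integrated fluorescence ratio over baseline after carbachol; higher B-score means a larger calcium signal and so more RGS4 inhibition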
Target sequence (P49798 whole entry, looked up): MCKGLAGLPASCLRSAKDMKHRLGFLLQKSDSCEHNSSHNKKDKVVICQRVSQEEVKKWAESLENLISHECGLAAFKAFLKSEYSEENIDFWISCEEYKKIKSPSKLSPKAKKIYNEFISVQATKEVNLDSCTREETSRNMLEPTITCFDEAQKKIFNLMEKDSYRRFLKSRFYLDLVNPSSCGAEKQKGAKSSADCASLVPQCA
MrgX1 antagonist: human MrgX1 receptor antagonism, primary screen; B-score at 10 µM; Q96LB2; MRGX1-HEK293 calcium flux, Fluo-4, BAM8-22 antagonism; active compounds read low; AID 588676; 310,000 tested, 1.3% active;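 active = calcium-response B-score plate-corrected more than 3 library SD below zero, starting fluorescence within 5 deviations, no agonist response on first addition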;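 note: peak minus trough fluorescence over baseline after final BAM8-22 challenge near maximal dose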
MrgX1 PAM: human MrgX1 positive allosteric modulation, primary screen. Q96LB2. MrgX1-HEK293, Fluo-4 calcium flux, FDSS; active compounds read high. B-score at 10 µM. 310,000 tested, 0.63% active;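 active = plate-corrected calcium response at least 3 library SD above typical, normal starting fluorescence, not activating the receptor alone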;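 note: compound read alongside a low EC10 to EC30 dose of BAM8-22 agonist; peak minus trough fluorescence over baseline measured at the second addition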
RGS4 pot: potentiators or activators of RGS4 | HEK293 M3R/inducible RGS4, carbachol calcium flux Fluo4; active compounds read low | B-score at 10 µM | 310,000 tested, 0.92% active | AID 463111;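 active = B-score of the integrated calcium signal more than 4 SD below the library mean, with starting fluorescence not abnormally high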;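 note: negative B-score means reduced calcium response which marks RGS4 activation or potentiation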
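Detection: kinetic calcium fluorescence imaging with Fluo4-AM dye, 2 µM / Material: HEK293 cells with stable M3R and inducible RGS4 / Schedule: recording 10 s baseline at 1 Hz, 100 s post-agonist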
Hep lipid drop: hepatic lipid droplet formation modulation; AML12 mouse hepatocytes, oleate lipid droplets, BODIPY imaging; inhibition, % at 6.5 µM; 240,000 tested, 0.4% active; AID 1656;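 active = lipid droplet intensity inhibited by at least 50%, with more than 500 cells counted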
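Assay system: AML12 mouse liver cells | Compound dosing: One dose, 6.5 µM compound | Read-out basis: Droplet intensity reduction, % inhibition | Measured by: Fluorescence imaging, 20x objective, two fields per well | Schedule: Overnight treatment with compound plus oleate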
MrgX1 PAM conf: human MrgX1 positive allosteric modulation, re-confirmation; shares compounds with MrgX1 PAM; MrgX1-HEK293, Fluo-4 calcium fluorescence, FDSS; activation (ratio percentage), % at 10 µM; 1,200 tested, 13% active;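 active = ratio at least 3 SD above the weak peptide control, stable starting fluorescence, no direct agonism earlier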;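 note: compound followed by low BAM8-22 agonist challenge near EC20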
HEK293 Ca flux: activity in parental HEK293 cells lacking MrgX1; shares compounds with MrgX1 antagonist; Fluo-4 calcium fluorescence, FDSS; fluorescence ratio F(max-min)/F0 at 10 µM; 4,000 tested, 2% active;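 active = duplicate-averaged calcium fluorescence ratio at least three times the standard deviation of buffer wells, a nonspecific response in parental cells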
HEK293 Ca counter: MrgX1 allosteric activator counter-screen hit in parental HEK293 cells. shares compounds with MrgX1 antagonist. parental HEK293 calcium flux, Fluo-4 fluorescence ratio; active compounds read high. fluorescence ratio F(max-min)/F0 at 10 µM. 4,000 tested, 0.4% active. AID 624114;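 active = calcium fluorescence ratio, averaged over duplicates, at least 3 SD of the buffer-well ratio, meaning a nonspecific response in receptor-free cells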;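 note: untransfected parental HEK293 lacking MrgX1 used as counterscreen for MrgX1 allosteric activators; fluorescence change taken during the second addition on a kinetic imager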
HEK293 Ca cntr2: counter-screen for MrgX1 activators: effect in parental HEK293 cells. shares compounds with MrgX1 antagonist. Fluo-4 calcium fluorescence (FDSS); active compounds read high. fluorescence ratio F(max-min)/F0 at 10 µM. 4,000 tested, 8.7% active. AID 624115;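 active = calcium fluorescence ratio at least three times the spread of buffer wells, meaning a non-specific response in parental cells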
Each line names hits and unclear results; the compound was inactive in the other large screens (follow-up assays come after a bar, where shown). Compounds with a hit are over-represented: about 3.8% of the library has one in this group of screens.

COc1cc(/C=C/C(=O)O)cc(S(=O)(=O)Nc2ccc(F)cc2)c1OC	none
COc1ccccc1N1CC(C(=O)Nc2nnc(SCC(=O)N3CCOCC3)s2)CC1=O (stereo not drawn)	none
CCOC(=O)c1c(C)[nH]c(C)c1C(=O)COC(=O)c1c(OC)cccc1OC	MrgX1 PAM 7.06 | MrgX1 PAM conf inactive | HEK293 Ca flux inactive | HEK293 Ca counter inactive | HEK293 Ca cntr2 inactive
O=C(Nc1ccc(F)cc1)C1C2CCC3C(CCC21)C3(Cl)Cl (stereo not drawn)	MrgX1 PAM 9.37 | MrgX1 PAM conf inactive | HEK293 Ca flux inactive | HEK293 Ca counter inactive | HEK293 Ca cntr2 inactive
CC(C)=CCc1c(C)nc2ccccc2c1C(=O)O	MrgX1 PAM 11 (no result: Hep lipid drop) | MrgX1 PAM conf inactive | HEK293 Ca flux inactive | HEK293 Ca counter inactive | HEK293 Ca cntr2 inactive
O=C1c2ccccc2-c2c1cccc2C(=O)N1CCCCCC1	none
Cc1ccc(CN2CCSc3ccc(C(=O)NC4CCCC4)cc32)cc1	MrgX1 PAM 9.37 | MrgX1 PAM conf inactive | HEK293 Ca flux inactive | HEK293 Ca counter inactive | HEK293 Ca cntr2 inactive
COc1ccc(C(=O)NCCc2nnc3ccc(SCC(=O)Nc4ccccc4F)nn23)cc1	none
Cc1ccc(C)n1-n1c(C)nc2sc(-c3ccccc3)cc2c1=O	MrgX1 PAM 19 | MrgX1 PAM conf inactive | HEK293 Ca flux inactive | HEK293 Ca counter inactive | HEK293 Ca cntr2 inactive
Cc1ccc2c(c1)C(=O)C(=O)N2CC(=O)Nc1ccccc1NC(=O)c1ccccn1	MrgX1 PAM 15 | MrgX1 PAM conf inactive | HEK293 Ca flux inactive | HEK293 Ca counter inactive | HEK293 Ca cntr2 inactive
Cc1cccc(NS(=O)(=O)c2ccc3oc(=O)ccc3c2)c1C	none
CCCn1c(=O)c(C(=O)Nc2cccc(C)c2)c(O)c2ccccc21	MrgX1 PAM 7.2 | MrgX1 PAM conf inactive | HEK293 Ca flux inactive | HEK293 Ca counter inactive | HEK293 Ca cntr2 inactive
O=C1C(CSCc2ccccc2)NC(=S)N1c1ccccc1 (stereo not drawn)	none
COc1ccc(-c2nnc(SCc3cc(C)ccc3C)n2N)cc1	none (no result: Hep lipid drop)
c1cnc2c(Oc3ncnc4sccc34)cccc2c1	none
Cc1cccc(Oc2ncnc3oc(-c4ccccc4)cc23)c1C	MrgX1 PAM 12.3 | MrgX1 PAM conf 7.6% | HEK293 Ca flux inactive | HEK293 Ca counter inactive | HEK293 Ca cntr2 inactive
O=C(Nc1ccc(C(=O)N2CCCCC2)cc1)c1cccs1	none
COC(=O)c1cc(C#N)c(SCc2ccccc2)nc1C	MrgX1 PAM 6.9 | MrgX1 PAM conf inactive | HEK293 Ca flux inactive | HEK293 Ca counter inactive | HEK293 Ca cntr2 inactive
OCCn1c(-c2ccc3c(c2)OCO3)csc1=Nc1ccccc1	MrgX1 PAM 12 | MrgX1 PAM conf inactive | HEK293 Ca flux inactive | HEK293 Ca counter inactive | HEK293 Ca cntr2 inactive
Cc1cc(C)c2c(N)c(S(=O)c3ccc(C(C)(C)C)cc3)sc2n1 (stereo not drawn)	none (no result: Hep lipid drop)
COc1ccc(CCNC(=O)c2cccc3ccccc23)cc1OC	none
COc1ccccc1NC(=O)c1ccccc1NS(C)(=O)=O	MrgX1 PAM 11 | MrgX1 PAM conf inactive | HEK293 Ca flux inactive | HEK293 Ca counter inactive | HEK293 Ca cntr2 inactive
Clc1ccc(-c2cc3ccccc3nc2N2CCOCC2)cc1	MrgX1 PAM 11 | MrgX1 PAM conf inactive | HEK293 Ca flux inactive | HEK293 Ca counter inactive | HEK293 Ca cntr2 inactive
